In test [1] the target is Platelet-derived growth factor receptor alpha (Homo sapiens, UniProt P16234). The experiment in a line: Inhibition of PDGF-induced PDGFRalpha autophosphorylation at Y849 residue in human NCI-H1703 cells after 2 hrs in presence of PDGF-AA by Western blot analysis. The class given is cell-based. In general terms: A western blot detects proteins with antibodies after separation by electrophoresis.

In test [2] the target is SRSF protein kinase 1 (Homo sapiens) (UniProt Q96SB4). As to the kind of experiment: Binding affinity to wild-type human full length SRPK1 (M1 to S655 residues) expressed in bacterial expression system assessed as residual binding level at 1 uM by Kinomescan method relative to control. Put shortly: (§1)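 KINOMEscan competition binding against 468 purified kinases/mutants, test compound at 1 µM; residual binding relative to control.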

Test [3] deals with Uncharacterized serine/threonine-protein kinase SBK3 (Homo sapiens) (UniProt P0C264). The experiment in a line: Binding affinity to wild-type human partial length SgK110 (L22 to R329 residues) expressed in bacterial expression system assessed as residual binding level at 1 uM by Kinomescan method relative to control. Put shortly: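 KINOMEscan competition binding against a panel of 468 purified kinases/mutants, compound tested at 1 μM; readout is relative binding activity versus control.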

Test [4] deals with cAMP-dependent protein kinase catalytic subunit beta (Homo sapiens) (UniProt P22694). As to the kind of experiment: Binding affinity to wild-type human full length PKAC-beta (M1 to F351 residues) expressed in bacterial expression system assessed as residual binding level at 1 uM by Kinomescan method relative to control. Put shortly: (§2)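 Single-concentration KINOMEscan (DiscoverX) binding screen at 1 μM against a panel of 468 purified kinases and mutants. The read-out is binding relative to control.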

For test [5], the target named is Mitogen-activated protein kinase 9 (Homo sapiens) (UniProt P45984). As to the kind of experiment: Binding affinity to wild-type human full length JNK2 (M1 to Q382 residues) expressed in mammalian expression system assessed as residual binding level at 1 uM by Kinomescan method relative to control. The method, boiled down: as §1
Test [6] deals with Non-receptor tyrosine-protein kinase TYK2 (Homo sapiens) (UniProt P29597). The experiment in a line: Binding affinity to wild-type human partial length TYK2 JH1 catalytic domain (V877 to C1187 residues) expressed in mammalian expression system assessed as residual binding level at 1 uM by Kinomescan method relative to control.
Test [7] has as its target Mitogen-activated protein kinase 10 (Homo sapiens) (UniProt P53779). As to the kind of experiment: Binding affinity to wild-type human partial length JNK3 (V28 to Q422 residues) expressed in mammalian expression system assessed as residual binding level at 1 uM by Kinomescan method relative to control. The method, boiled down:
(§3)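 Kinome-wide competition binding screen against a panel of 468 purified kinases/mutants, with the test compound at a single concentration of 1 μM. Read-out is the relative binding activity of each kinase in the presence of compound.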

In test [8] the target is Serine/threonine-protein kinase PAK 6 (Homo sapiens) (UniProt Q9NQU5). The experiment in a line: Binding affinity to wild-type human partial length PAK6 (N298 to C681 residues) expressed in bacterial expression system assessed as residual binding level at 1 uM by Kinomescan method relative to control.
Test [9] has as its target Serine/threonine-protein kinase 3 (Homo sapiens) (UniProt Q13188). The experiment in a line: Binding affinity to wild-type human partial length MST2 (D17 to E318 residues) expressed in bacterial expression system assessed as residual binding level at 1 uM by Kinomescan method relative to control.
In test [10] the target is Mitogen-activated protein kinase kinase kinase 2 (Homo sapiens) (UniProt Q9Y2U5). The experiment in a line: Binding affinity to wild-type human partial length MAP3K2 (S315 to H619 residues) expressed in mammalian expression system assessed as residual binding level at 1 uM by Kinomescan method relative to control.
For test [11], the target named is Serine/threonine-protein kinase ULK3 (Homo sapiens) (UniProt Q6PHR2). The experiment in a line: Binding affinity to wild-type human partial length ULK3 (M1 to Q290 residues) expressed in mammalian expression system assessed as residual binding level at 1 uM by Kinomescan method relative to control.
Test [12] deals with MAP kinase-activated protein kinase 2 (Homo sapiens) (UniProt P49137). The experiment in a line: Binding affinity to wild-type human partial length MAPKAPK2 (V48 to D345 residues) expressed in bacterial expression system assessed as residual binding level at 1 uM by Kinomescan method relative to control. The method, boiled down: as §3
The target of test [13] is Serine/threonine-protein kinase tousled-like 1 (Homo sapiens) (UniProt Q9UKI8). The experiment in a line: Binding affinity to wild-type human partial length TLK1 (K447 to A754 residues) expressed in bacterial expression system assessed as residual binding level at 1 uM by Kinomescan method relative to control.
The target in test [14] is Calcium/calmodulin-dependent protein kinase kinase 1 (Homo sapiens) (UniProt Q8N5S9). The experiment in a line: Binding affinity to wild-type human partial length CAMKK1 (R65 to E414 residues) expressed in bacterial expression system assessed as residual binding level at 1 uM by Kinomescan method relative to control. Put shortly: as §3
The subject of the next test is EOL1. As to the kind of experiment: Antitumor activity against human EOL-1 cells xenografted in nu/nu mouse assessed as tumor growth inhibition at 100 mg/kg/day, ip. The class given is functional. The settings on record: read-out: TGI. The method, boiled down:
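Female nu/nu mice (6 weeks) given subcutaneous right-flank injection of 5 million EOL-1 cells in PBS/Matrigel 1:1. At 200–400 mm3 tumors, randomized to groups of 6 and dosed daily i.p. for 14 days at 25, 50 or 100 mg/kg/d in 0.5% methylcellulose/0.4% Tween80. Tumor volume = W²×L/2, measured daily.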
A general note: In xenograft studies the graft and the host belong to different species.

For test [15], the target named is Casein kinase I isoform gamma-2 (Homo sapiens) (UniProt P78368). The experiment in a line: Binding affinity to wild-type human full length CSNK1G2 (M1 to K415 residues) expressed in bacterial expression system assessed as residual binding level at 1 uM by Kinomescan method relative to control. The method, boiled down: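 Single-concentration (1 μM) competition-binding screen run by KINOMEscan against a panel of 468 purified kinases and mutants. The read-out is the relative binding activity of the test compound to each kinase.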

The target of test [16] is Myosin light chain kinase, smooth muscle (Homo sapiens) (UniProt Q15746). As to the kind of experiment: Binding affinity to wild-type human full length MYLK (M854 to E1845 residues) expressed in mammalian expression system assessed as residual binding level at 1 uM by Kinomescan method relative to control. The method, boiled down:
as §2

The target in test [17] is Serine/threonine-protein kinase Nek6 (Homo sapiens) (UniProt Q9HC98). As to the kind of experiment: Binding affinity to wild-type human full length NEK6 (M8 to T313 residues) expressed in bacterial expression system assessed as residual binding level at 1 uM by Kinomescan method relative to control. Put shortly:
as §2

The target in test [18] is Receptor-interacting serine/threonine-protein kinase 2 (Homo sapiens) (UniProt O43353). The experiment in a line: Binding affinity to wild-type human partial length RIPK2 (M1 to K310 residues) expressed in bacterial expression system assessed as residual binding level at 1 uM by Kinomescan method relative to control.
The target in test [19] is RAC-alpha serine/threonine-protein kinase (Homo sapiens) (UniProt P31749). As to the kind of experiment: Binding affinity to wild-type human partial length AKT1 expressed in bacterial expression system assessed as residual binding level at 1 uM by Kinomescan method relative to control. Put shortly:
as §2

In test [20] the target is Ephrin type-B receptor 6 (Homo sapiens) (UniProt O15197). The experiment in a line: Binding affinity to wild-type human partial length EPHB6 (Q634 to P948 residues) expressed in mammalian expression system assessed as residual binding level at 1 uM by Kinomescan method relative to control.

Chain of Uncharacterized serine/threonine-protein kinase SBK3 (Homo sapiens) (P0C264 whole entry, the tested form may be a part): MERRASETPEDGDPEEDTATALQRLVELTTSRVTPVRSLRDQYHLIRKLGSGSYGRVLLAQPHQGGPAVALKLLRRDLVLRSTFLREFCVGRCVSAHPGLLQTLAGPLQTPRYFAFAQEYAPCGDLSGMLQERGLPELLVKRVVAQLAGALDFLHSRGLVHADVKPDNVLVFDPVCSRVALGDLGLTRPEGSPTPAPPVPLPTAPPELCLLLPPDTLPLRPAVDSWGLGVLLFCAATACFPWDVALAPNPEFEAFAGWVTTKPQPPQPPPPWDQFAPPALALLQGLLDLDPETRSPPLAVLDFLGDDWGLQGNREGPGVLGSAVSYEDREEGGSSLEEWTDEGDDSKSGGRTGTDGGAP
Chain of Non-receptor tyrosine-protein kinase TYK2 (Homo sapiens) (P29597 whole entry, the tested form may be a part): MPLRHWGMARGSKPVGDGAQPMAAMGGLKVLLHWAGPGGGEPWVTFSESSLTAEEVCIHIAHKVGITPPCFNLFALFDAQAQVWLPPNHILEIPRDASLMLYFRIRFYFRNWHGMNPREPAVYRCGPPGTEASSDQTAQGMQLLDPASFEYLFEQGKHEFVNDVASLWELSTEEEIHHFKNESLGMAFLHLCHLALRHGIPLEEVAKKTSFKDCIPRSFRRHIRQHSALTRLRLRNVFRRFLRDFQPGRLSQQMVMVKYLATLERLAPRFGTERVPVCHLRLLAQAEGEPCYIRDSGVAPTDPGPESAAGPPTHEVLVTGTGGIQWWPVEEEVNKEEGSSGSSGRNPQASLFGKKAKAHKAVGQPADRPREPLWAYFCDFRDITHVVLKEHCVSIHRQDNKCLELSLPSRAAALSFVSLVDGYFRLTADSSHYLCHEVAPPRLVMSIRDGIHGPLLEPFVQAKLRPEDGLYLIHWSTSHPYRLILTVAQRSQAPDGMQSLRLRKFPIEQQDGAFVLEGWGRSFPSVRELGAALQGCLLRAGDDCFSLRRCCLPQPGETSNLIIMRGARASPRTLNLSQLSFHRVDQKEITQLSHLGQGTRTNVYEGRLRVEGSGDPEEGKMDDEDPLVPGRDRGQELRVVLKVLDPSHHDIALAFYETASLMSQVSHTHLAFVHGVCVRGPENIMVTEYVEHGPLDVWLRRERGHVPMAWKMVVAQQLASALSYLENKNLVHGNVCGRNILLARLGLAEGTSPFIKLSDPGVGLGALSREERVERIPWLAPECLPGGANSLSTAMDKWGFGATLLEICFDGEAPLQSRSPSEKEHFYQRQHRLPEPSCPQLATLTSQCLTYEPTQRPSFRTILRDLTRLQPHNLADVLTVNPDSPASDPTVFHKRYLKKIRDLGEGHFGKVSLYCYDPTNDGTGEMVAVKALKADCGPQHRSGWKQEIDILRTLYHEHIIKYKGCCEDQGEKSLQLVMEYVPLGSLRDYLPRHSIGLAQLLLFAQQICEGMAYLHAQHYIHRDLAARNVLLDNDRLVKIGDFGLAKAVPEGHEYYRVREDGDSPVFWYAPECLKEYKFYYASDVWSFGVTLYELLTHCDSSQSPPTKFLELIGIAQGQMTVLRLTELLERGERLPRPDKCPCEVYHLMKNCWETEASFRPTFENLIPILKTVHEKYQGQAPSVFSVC
Chain of Serine/threonine-protein kinase tousled-like 1 (Homo sapiens) (Q9UKI8 whole entry, the tested form may be a part): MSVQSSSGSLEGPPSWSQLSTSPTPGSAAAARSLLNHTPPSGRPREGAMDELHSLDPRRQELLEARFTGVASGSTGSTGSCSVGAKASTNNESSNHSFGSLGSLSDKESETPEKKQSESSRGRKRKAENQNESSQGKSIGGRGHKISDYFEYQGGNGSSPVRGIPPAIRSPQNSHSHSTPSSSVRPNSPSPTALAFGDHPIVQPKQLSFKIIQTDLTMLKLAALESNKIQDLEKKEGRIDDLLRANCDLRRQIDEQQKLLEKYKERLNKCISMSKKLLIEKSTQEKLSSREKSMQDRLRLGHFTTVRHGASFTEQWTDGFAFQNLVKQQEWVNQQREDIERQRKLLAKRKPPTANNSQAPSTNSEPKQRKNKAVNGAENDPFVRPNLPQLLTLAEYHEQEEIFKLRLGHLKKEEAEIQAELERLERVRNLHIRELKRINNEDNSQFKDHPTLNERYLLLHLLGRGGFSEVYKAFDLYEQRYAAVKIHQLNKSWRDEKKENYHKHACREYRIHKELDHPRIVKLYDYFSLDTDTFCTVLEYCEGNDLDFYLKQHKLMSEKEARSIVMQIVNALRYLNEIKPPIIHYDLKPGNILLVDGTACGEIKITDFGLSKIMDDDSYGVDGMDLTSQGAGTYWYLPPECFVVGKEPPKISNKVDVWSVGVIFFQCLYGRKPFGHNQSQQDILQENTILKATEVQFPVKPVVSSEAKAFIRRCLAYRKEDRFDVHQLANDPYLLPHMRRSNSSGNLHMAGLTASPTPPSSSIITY
Chain of Mitogen-activated protein kinase 10 (Homo sapiens) (P53779 whole entry, the tested form may be a part): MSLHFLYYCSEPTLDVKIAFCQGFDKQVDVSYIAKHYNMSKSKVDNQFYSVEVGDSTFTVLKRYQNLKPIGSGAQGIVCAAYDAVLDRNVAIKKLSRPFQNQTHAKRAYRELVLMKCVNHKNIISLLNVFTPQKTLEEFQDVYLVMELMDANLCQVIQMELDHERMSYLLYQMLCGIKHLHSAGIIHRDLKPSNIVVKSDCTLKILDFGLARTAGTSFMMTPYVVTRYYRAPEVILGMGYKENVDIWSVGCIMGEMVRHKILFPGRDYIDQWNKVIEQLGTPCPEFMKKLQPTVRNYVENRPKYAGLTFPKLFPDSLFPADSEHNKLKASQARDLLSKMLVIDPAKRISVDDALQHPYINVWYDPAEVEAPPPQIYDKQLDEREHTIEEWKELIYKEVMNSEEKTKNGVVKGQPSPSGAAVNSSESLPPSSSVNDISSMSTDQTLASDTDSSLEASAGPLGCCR
Chain of Mitogen-activated protein kinase 9 (Homo sapiens) (P45984 whole entry, looked up, the tested form may be a part): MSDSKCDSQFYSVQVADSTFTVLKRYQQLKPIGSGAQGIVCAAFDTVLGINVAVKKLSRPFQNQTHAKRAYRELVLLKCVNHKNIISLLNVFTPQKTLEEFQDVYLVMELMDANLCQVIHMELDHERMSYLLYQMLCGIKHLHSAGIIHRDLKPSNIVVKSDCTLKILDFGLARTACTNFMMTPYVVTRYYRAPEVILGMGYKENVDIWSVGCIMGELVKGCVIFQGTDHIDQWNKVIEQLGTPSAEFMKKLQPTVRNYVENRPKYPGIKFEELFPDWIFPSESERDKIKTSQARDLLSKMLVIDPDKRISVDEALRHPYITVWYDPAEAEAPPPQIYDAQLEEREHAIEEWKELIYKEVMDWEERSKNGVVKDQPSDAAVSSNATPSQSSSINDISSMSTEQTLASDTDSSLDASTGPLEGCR
Chain of Serine/threonine-protein kinase PAK 6 (Homo sapiens) (Q9NQU5 whole entry, looked up, the tested form may be a part): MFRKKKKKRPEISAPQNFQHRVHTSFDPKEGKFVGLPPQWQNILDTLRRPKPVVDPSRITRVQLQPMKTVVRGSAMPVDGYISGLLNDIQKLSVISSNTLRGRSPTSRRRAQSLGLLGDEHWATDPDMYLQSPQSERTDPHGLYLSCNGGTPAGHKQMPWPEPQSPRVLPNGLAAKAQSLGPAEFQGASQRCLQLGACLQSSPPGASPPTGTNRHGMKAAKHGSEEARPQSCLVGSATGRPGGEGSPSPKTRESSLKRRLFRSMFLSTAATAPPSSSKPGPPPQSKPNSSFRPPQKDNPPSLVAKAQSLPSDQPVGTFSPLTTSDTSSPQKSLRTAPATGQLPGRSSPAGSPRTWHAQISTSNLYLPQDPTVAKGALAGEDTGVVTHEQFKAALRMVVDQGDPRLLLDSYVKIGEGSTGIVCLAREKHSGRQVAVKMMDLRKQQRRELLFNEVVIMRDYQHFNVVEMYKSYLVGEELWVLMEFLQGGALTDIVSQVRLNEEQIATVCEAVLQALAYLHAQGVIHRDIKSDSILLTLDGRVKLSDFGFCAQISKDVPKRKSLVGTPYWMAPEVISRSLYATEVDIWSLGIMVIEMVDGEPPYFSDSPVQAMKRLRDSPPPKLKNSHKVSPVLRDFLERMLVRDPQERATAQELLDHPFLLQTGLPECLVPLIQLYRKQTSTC
Chain of Platelet-derived growth factor receptor alpha (P16234 whole entry): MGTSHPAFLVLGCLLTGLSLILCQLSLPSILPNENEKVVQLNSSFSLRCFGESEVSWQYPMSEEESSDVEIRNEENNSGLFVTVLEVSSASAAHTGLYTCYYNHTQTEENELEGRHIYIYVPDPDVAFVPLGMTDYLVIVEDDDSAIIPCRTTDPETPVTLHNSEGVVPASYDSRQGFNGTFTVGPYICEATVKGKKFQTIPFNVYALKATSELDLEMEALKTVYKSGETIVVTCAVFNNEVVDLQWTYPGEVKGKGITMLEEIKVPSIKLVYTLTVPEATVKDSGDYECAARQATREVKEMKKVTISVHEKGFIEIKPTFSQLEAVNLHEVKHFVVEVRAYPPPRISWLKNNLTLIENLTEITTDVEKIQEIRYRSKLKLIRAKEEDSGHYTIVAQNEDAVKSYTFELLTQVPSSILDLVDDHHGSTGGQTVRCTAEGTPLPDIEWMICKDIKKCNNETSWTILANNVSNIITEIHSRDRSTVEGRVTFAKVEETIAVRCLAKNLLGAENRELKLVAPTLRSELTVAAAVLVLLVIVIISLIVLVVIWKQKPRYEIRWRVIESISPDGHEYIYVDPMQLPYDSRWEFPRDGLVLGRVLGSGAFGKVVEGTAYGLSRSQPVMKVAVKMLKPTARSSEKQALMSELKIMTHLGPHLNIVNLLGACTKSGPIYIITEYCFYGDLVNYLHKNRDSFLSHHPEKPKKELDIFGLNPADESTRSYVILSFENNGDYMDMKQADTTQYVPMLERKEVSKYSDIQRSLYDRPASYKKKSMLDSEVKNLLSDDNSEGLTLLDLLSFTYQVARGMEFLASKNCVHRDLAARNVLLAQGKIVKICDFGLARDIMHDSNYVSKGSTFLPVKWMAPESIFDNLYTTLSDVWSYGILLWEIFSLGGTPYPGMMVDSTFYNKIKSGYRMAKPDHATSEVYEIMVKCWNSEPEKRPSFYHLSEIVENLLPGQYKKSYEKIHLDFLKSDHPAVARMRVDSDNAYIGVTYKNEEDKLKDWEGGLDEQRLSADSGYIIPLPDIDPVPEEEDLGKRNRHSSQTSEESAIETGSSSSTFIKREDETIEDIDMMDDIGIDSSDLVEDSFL

With `Cc1ccc(NC(=O)c2ccc(CN(CCN(C)C)C(=O)c3cccnc3)cc2)cc1Nc1nccc(-c2cccnc2)n1`, the inhibition result in test [1] was “Dose-dependent effect”. The Activity came to 92% in [2]; 72% in test [3]; 77% in [4]; 91% in [5]; 100% in test [6]; 48% in [7]. For the same compound, the Activity was found to be 90% in test [8]; 100% in test [9]; 100% in [10]; 85% in [11]; 92% in [12]; 100% in test [13]. Further, the Activity in test [14] amounted to 92%; in test [15], 99%; in test [16], 100%; in test [17] it was 90%; in [18], 93%; in test [19] it was 95%. Moreover, the Activity in [20] was determined as 100%. Further, the inhibition in vivo at 100 mg/kg/day with EOL1 is 100%.
